# High-throughput results as filed in PubChem.
# Sampled rows, rich in hits. Any-hit rate of the full collection: about 1.9%.
# GPR7 antag = GPR7 receptor antagonists, primary screen, cell-based, fluorescence, single concentration | GPR7-expressing cells, fluorescence antagonist assay | inhibition, % at 4.4 µM | hit rate 1.1% among 290,000 | AID 1861, 2009; in the data active = inhibition above about 16%, passing the limit was not always enough;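 also: cells stimulated with the agonist NPW; 0% = agonist with vehicle and 100% = vehicle without agonist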
# Target sequence (P48145 whole entry, looked up): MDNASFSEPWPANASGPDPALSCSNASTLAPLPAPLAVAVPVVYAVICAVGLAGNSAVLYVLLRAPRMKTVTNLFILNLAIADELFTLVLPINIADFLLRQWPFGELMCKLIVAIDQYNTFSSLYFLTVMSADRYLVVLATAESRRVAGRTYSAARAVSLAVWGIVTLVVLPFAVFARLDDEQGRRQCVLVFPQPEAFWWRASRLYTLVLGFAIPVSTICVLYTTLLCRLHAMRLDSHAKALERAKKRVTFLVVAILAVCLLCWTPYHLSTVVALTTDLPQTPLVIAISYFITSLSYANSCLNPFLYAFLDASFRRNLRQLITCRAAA
# pCIP destab = p/CIP-EGFP fusion destabilizers, primary screen, fluorescence, F442A cells. Q05BA5. hit rate 0.01% among 290,000. decrease of EGFP signal, % at 10 µM. 16 h. AID 1984, 2009;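 active = EGFP signal decrease of at least 30% at 10 µM or well 3 SD below plate mean, unless failing retest; inactive = the rest, including hits failing retest or dose response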
# HCV core dimer = inhibitors of HCV core protein dimerization, primary screen, biochemical, TR-FRET, high-throughput; inhibition, % at 5 µM; hit rate 0.33% among 300,000; AID 1899, 2009; TR-FRET GST/Flag-core106 dimerization, 1536-well;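 active = inhibition above the mean of all tested compounds plus 3 SD, set per screening campaign, cut at about 45% in these data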
#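 assay system = GST-tagged and Flag-tagged HCV core protein residues 1-106 | controls = unlabelled core106 and no-GST-core106 wells | incubation = compound-protein-antibody incubation 4 h at 22.5 °C | probe or stimulus = Eu donor and XL665 acceptor anti-tag antibodies | read-out = % inhibition based on acceptor/donor emission ratio | signal = TR-FRET 671 and 617 nm emission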
# NS3 helicase inh = inhibitors of HCV NS3 helicase, primary screen, biochemical, Cy5 molecular beacon fluorescence. AID 1800, 2009. inhibition, % at 10.9 µM. hit rate 0.56% among 290,000. NS3 helicase DNA unwinding;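 active = inhibition above the mean of all tested compounds plus 3 SD, set per campaign, cut at about 35% in these data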;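 also: 0% = DMSO wells and 100% = thioflavine S control wells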
#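 Material: hepatitis C virus NS3 helicase domain fragment enzyme; measured by: Cy5 fluorescence, 0 and 60 min reads; control set: DMSO and thioflavine S; incubation: 60 min unwinding reaction at 25 °C after ATP addition; read-out basis: % inhibition from 60/0 min fluorescence ratio, DMSO 0%, thioflavine S 100%; repeats: singlicate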
# DNA FID counter-1 = compounds displacing fluorescent DNA intercalator, primary screen, artefact control for HCV NS3 helicase inhibitor project, biochemical, FID fluorescence; hit rate 0.17% among 290,000; AID 1845, 2009; inhibition, % at 7.9 µM; DNA fluorescent intercalator displacement;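 also: 0% = vehicle and 100% = reference compound; higher means more ethidium bromide displaced from hairpin DNA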
# NS3 helicase cf = HCV NS3 helicase inhibitors, retest, confirmation, biochemical, Cy5 molecular beacon fluorescence, triplicate; shares compounds with NS3 helicase inh; NS3 helicase DNA unwinding; inhibition, % at 10.9 µM; hit rate 31% among 1,600; AID 1943, 2009;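 active = inhibition above the mean of all tested compounds plus 3 SD, cutoff set per campaign, cut at about 36% in these data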
# DNA FID counter-2 = compounds displacing fluorescent DNA intercalator, artefact control for HCV NS3 helicase inhibitor project, biochemical, FID fluorescence, triplicate; DNA fluorescent intercalator displacement; shares compounds with NS3 helicase inh; hit rate 4% among 1,600; inhibition, % at 7.9 µM;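 also: 0% = vehicle and 100% = reference compound; higher means more displacement of ethidium bromide from the DNA hairpin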
# DNA FID DR = compounds displacing fluorescent intercalator from DNA, dose response, counter-screen for HCV NS3 helicase inhibitor project, biochemical, fluorescence. shares compounds with NS3 helicase inh. fluorescent intercalator displacement from DNA. IC50, µM. 120 tested, under 10 active. AID 2172, 2009; call rule not given here
# Numbers without * were called inactive; / = no result shown. Rule as the data show it, unless noted: active = inhibition above about 37%; inactive = the rest.
SMILES,GPR7 antag,pCIP destab,HCV core dimer,NS3 helicase inh,DNA FID counter-1,NS3 helicase cf,DNA FID counter-2,others
N#C/C(=C/c1ccc(-c2cc(C(=O)O)cc(C(=O)O)c2)o1)c1nc2ccccc2s1,-6,-23,-4,36*,-15,82*,-15,
COc1cccc(OCCOc2ccc(/C=C3/SC(=S)NC3=O)cc2)c1,10,-16,40,48*,-3,54*,13,
O=C(COc1ccc2ccccc2c1)NNC(=O)Cc1ccccc1,5,-7,-5,1,0,/,/,
O=[N+]([O-])c1ccc2nc(-c3ccncc3)[nH]c2c1,-18,-8,-2,9,-1,/,/,
Cc1c(/C=N/NC(=O)c2ccccc2O)c2ccccn2c1C(=O)c1ccc(F)cc1,-8,-27,26,1,-4,/,/,
O=C(O)c1cccc(-n2c(/C=C/c3ccccc3)nc3ccccc3c2=O)c1,0,-12,-2,53*,-25,53*,-23,DNA FID DR=>79
C#CCOCCOCCOCCNc1nc(N2CCN(C(=O)[C@H](CCC(=O)O)n3cc(C(N)Cc4ccc(O)cc4)nn3)CC2)nc(N2CCN(C(=O)[C@H](Cc3ccc(O)cc3)n3cc(C(N)[C@H](C)CC)nn3)CC2)n1 (some centres not stated),/,-26,/,/,/,/,/,
CCN(CC)c1ccc(N=C2C(=O)Nc3ccccc32)cc1,-11,-8,0,45*,-9,19,22,
CCN(CC)S(=O)(=O)c1ccc(OC)c(NC(=O)/C=C/c2ccco2)c1,17,-3,0,63*,-27,-17,-20,
COc1ccc2[nH]c3c(C)c4ccncc4c(C)c3c2c1,-7,-15,-30,42*,77*,112*,90*,
COc1ccccc1/C=c1\sc2nc(-c3ccccc3OC)nn2c1=O,12,1,4,24,-38,/,/,
O=C(Nc1cc(C(F)(F)F)ccc1N1CCOCC1)C1Cc2ccccc2CN1C(=O)c1ccco1 (configuration not stated),40*,-4,7,57*,-50,-7,-23,
NS(=O)(=O)c1ccc(N=Nc2ccc(=O)[nH]c2O)cc1,7,-4,-16,32,1,-17,13,
Cc1ccccc1NC1c2ccccc2C(=O)N1Cc1ccco1 (configuration not stated),-17,1,4,41*,-26,-1,-4,
CCOC(=O)C1=C(C)NC(C)=C(C(=O)OC)C1c1ccco1 (configuration not stated),-10,-15,-3,37*,-6,-5,10,
Cc1ccc(NC(=O)c2cc(NC(=O)c3ccccc3C(=O)O)ccc2N2CCCCC2)cc1,-20,-10,24,46*,-17,75*,-6,
CCN(CC)C(=O)CSc1nc2nc(C)cc(C)c2c(=O)[nH]1,2,-6,-3,-1,-3,/,/,
COc1ccc(CCNC(=O)C(=O)NCC2OCCN2S(=O)(=O)c2ccccc2)cc1 (configuration not stated),-5,-13,14,37*,-27,-12,-47,
CCOC(=O)C1=C(N)n2c(s/c(=C/c3ccco3)c2=O)=C(C(=O)OC)C1c1ccco1 (configuration not stated),5,-13,17,41*,-20,-3,9,
O=C(O)c1ccccc1-c1ccccc1C(=O)NNc1ccc([N+](=O)[O-])cc1,5,-1,7,38*,-14,-29,-6,
CS(=O)(=O)c1sc2nc(-c3cccs3)cc(-c3ccccc3)c2c1N,-7,-26,51*,46*,-10,78*,10,
COC(=O)c1ccc(COn2nnc3ccccc32)cc1,-1,7,3,-5,-14,/,/,
Cc1ccc(/C=C2\SC(=S)N(C3CCS(=O)(=O)C3)C2=O)cc1 (configuration not stated),5,-1,-1,-9,-8,/,/,
CCc1ccc(C2C(C#N)=C(N)N(N(C)C)C3=C2C(=O)CCC3)cc1 (configuration not stated),-9,4,4,19,-18,/,/,
CC(OC(=O)c1ccc(NC(=O)CC#N)cc1)C(=O)Nc1nc(-c2ccccc2)cs1 (configuration not stated),/,/,21,/,/,/,/,
SMILES,GPR7 antag,pCIP destab,HCV core dimer,NS3 helicase inh,DNA FID counter-1,NS3 helicase cf,DNA FID counter-2,others
CCOC(=O)C1CCCN(C(=O)c2cc3c(=O)n(C)c4ccccc4c3n2C)C1 (configuration not stated),-8,1,4,75*,-34,-10,-31,
CCCc1nnc(NC(=O)CCC(=O)Nc2ccc(Br)cc2)s1,-7,1,11,-3,-3,/,/,
CCN1C(=O)c2ccccc2S(=O)c2ccc(C(=O)NCc3ccc(OC)cc3)cc21 (configuration not stated),-12,-6,0,3,-43,/,/,
CC(NC(=S)NC1CCC(C(C)(C)C)CC1)c1ccccc1 (configuration not stated),-10,-15,/,-4,-40,/,/,
COc1ccc(-n2nc(C(=O)NCC(=O)NCc3ccc(F)cc3)c3ccccc3c2=O)cc1OC,-9,2,-9,-24,-30,/,/,
C=CCn1c(SCC(=O)NCCCC)nc2scc(-c3ccco3)c2c1=O,-5,-18,2,50*,-36,82*,-9,DNA FID DR=>79
CCN(CC)CCN1C(=O)C(=O)/C(=C(/O)c2ccc(S(=O)(=O)N3CCOCC3)cc2)C1c1ccc(C(C)(C)C)cc1 (configuration not stated),-8,-7,-7,46*,-26,-6,-21,
O=C(c1cccc(Br)c1)N1CCN(c2cnn(-c3ccccc3)c(=O)c2Cl)CC1,18,2,2,-8,-28,/,/,
O=C(/C=C/c1cn(-c2ccccc2)nc1-c1cccnc1)N1CCCC1,-4,-2,/,0,-22,/,/,
Oc1c(Br)cc(Cl)cc1C=Nc1ccc(N2CCOCC2)cc1,2,-12,-4,43*,5,13,13,
